The values below come from ChEMBL document CHEMBL4406880, “Design, synthesis, and bioactivity of dihydropyrimidine derivatives as kinesin spindle protein inhibitors” (Bioorg Med Chem, 2019).

The test system of one data set is CCRF-CEM. The data set is described as follows: Growth inhibition of human CCRF-CEM cells assessed as growth percentage at 10 uM incubated for 48 hrs by sulforhodamine B assay relative to control. Type of data set: functional. The following applies: read-out: Activity. In short, it runs like this:
(§1)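 NCI-60 one-dose screen: cells in RPMI 1640 with 5% FBS and 2 mM L-glutamine, plated at 5,000–40,000 cells/well and preincubated 24 h at 37 °C, 5% CO2. Compound is added from a DMSO stock to a final 10 µM and incubated 48 h. Cells are TCA-fixed and stained with sulforhodamine B, read at 515 nm. Output is % growth versus untreated control, with a time-zero plate.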

The test system of the next data set is MOLT-4. The data set is described as follows: Growth inhibition of human MOLT4 cells assessed as growth percentage at 10 uM incubated for 48 hrs by sulforhodamine B assay relative to control. Particulars: MOLT-4, 48 h, read-out: Activity. The class given is functional. Summed up:
(§2)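 NCI-60 one-dose screen. Cells in RPMI 1640 with 5% FBS and 2 mM L-glutamine, seeded at 5,000–40,000 cells/well according to doubling time, and preincubated overnight at 37 °C, 5% CO2. A time-zero plate was TCA-fixed at drug addition. Compound from DMSO stock, final 10 µM, 48 h; DMSO vehicle controls. Fixation with TCA, 10% final (16% for suspension cells). SRB stain, Tris solubilization, A515. Result given as % growth versus untreated cells.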

Another data set deals with HOP-62. The data set is described as follows: Growth inhibition of human HOP62 cells assessed as growth percentage at 10 uM incubated for 48 hrs by sulforhodamine B assay relative to control. The class given is functional. Particulars: HOP-62, 48 h, read-out: Activity. In short, it runs like this: as §2
(In general: Sulforhodamine B stains cellular protein and so reports cell mass.)

For another data set, the system named is COLO 205. The data set is described as follows: Growth inhibition of human COLO205 cells assessed as growth percentage at 10 uM incubated for 48 hrs by sulforhodamine B assay relative to control. Type of data set: functional. The following applies: COLO 205, 48 h, read-out: Activity. In short, it runs like this:
as §1

In another data set the test system is SW-620. The data set is described as follows: Growth inhibition of human SW620 cells assessed as growth percentage at 10 uM incubated for 48 hrs by sulforhodamine B assay relative to control. Particulars: SW-620, 48 h, read-out: Activity. The class given is functional. Summed up: (§3)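 NCI-60 single-dose screen. Cells were grown in RPMI 1640 with 5% FBS and 2 mM L-glutamine and plated at 5,000–40,000 cells/well. After an overnight preincubation at 37 °C in 5% CO2, compound was added at a final 10 µM from a DMSO stock, with DMSO/PBS controls. After 48 h, cells were TCA-fixed and stained with 0.4% SRB, and absorbance was read at 515 nm. Growth is given as a percentage of untreated control.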

A further data set has as its system SF-295. The data set is described as follows: Growth inhibition of human SF295 cells assessed as growth percentage at 10 uM incubated for 48 hrs by sulforhodamine B assay relative to control. The class given is functional. The following applies: SF-295, 48 h, read-out: Activity. In short, it runs like this:
as §3

The subject of another data set is SK-MEL-2. The data set is described as follows: Growth inhibition of human SK-MEL-2 cells assessed as growth percentage at 10 uM incubated for 48 hrs by sulforhodamine B assay relative to control. Type of data set: functional. Particulars: SK-MEL-2, 48 h, read-out: Activity. Summed up: as §3
In another data set the test system is UACC-257. The data set is described as follows: Growth inhibition of human UACC257 cells assessed as growth percentage at 10 uM incubated for 48 hrs by sulforhodamine B assay relative to control. The class given is functional. The following applies: UACC-257, 48 h, read-out: Activity. In short, it runs like this:
as §3

The next data set deals with OVCAR-8. The data set is described as follows: Growth inhibition of human OVCAR8 cells assessed as growth percentage at 10 uM incubated for 48 hrs by sulforhodamine B assay relative to control. The following applies: OVCAR-8, 48 h, read-out: Activity. Type of data set: functional. In short, it runs like this:
as §3

The next data set relates to SN12C. The data set is described as follows: Growth inhibition of human SN12C cells assessed as growth percentage at 10 uM incubated for 48 hrs by sulforhodamine B assay relative to control. The class given is functional. The following applies: read-out: Activity. In short, it runs like this:
as §3

Data set [1] can be described thus: Growth inhibition of human HEK293 cells assessed as cell viability at 0.39 ug incubated for 48 hrs by MTT assay relative to control. The class given is cell-based. Particulars: read-out: Activity. A general note: Tetrazolium dyes change colour on reduction, which living cells bring about.
A short description of data set [2]: Growth inhibition of human HEK293 cells assessed as cell viability at 1.56 ug incubated for 48 hrs by MTT assay relative to control. The class given is cell-based. The following applies: read-out: Activity.
Data set [3] in a line: Growth inhibition of human HEK293 cells assessed as cell viability at 6.25 ug incubated for 48 hrs by MTT assay relative to control. Type of data set: cell-based. The following applies: read-out: Activity.
The nature of data set [4]: Growth inhibition of human HEK293 cells assessed as cell viability at 25 ug incubated for 48 hrs by MTT assay relative to control. The class given is cell-based. Particulars: read-out: Activity.
Data set [5] is described as follows: Growth inhibition of human HEK293 cells assessed as cell viability at 100 ug incubated for 48 hrs by MTT assay relative to control. Type of data set: cell-based. The following applies: read-out: Activity.
Another data set deals with HEK293. The data set is described as follows: Growth inhibition of human HEK293 cells assessed as cell viability incubated for 48 hrs by MTT assay. Further details: unit not given here. Type of data set: cell-based. Summed up: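 HEK 293 normal-cell growth inhibition; measured in triplicate, IC50 reported as mean ± SD.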
The nature of data set [6]: Inhibition of kinesin (unknown origin) assessed as reduction in ATPase activity using microtubule as substrate measured for 5 to mins. On the set-up: species or system Homo sapiens.
The test system of data set [7] is MDA-MB-435. The data set is described as follows: Induction of apoptosis in human MDA-MB-435 cells assessed as active caspase 3 level incubated for 2 hrs by ELISA (reference value: 1). The class given is functional. Summed up:
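Active caspase-3 was measured by human sandwich ELISA. Samples were incubated on the plate for 2 h at room temperature. This was followed by 1 h with detection antibody, 30 min with anti-rabbit IgG-HRP, and 30 min with chromogen, with all steps at room temperature. Absorbance was read at 450 nm, and levels were read from a standard curve.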
A general note: In an ELISA, binding on a coated surface is turned into a signal by an enzyme label.

The test system of data set [8] is MDA-MB-435. The data set is described as follows: Induction of apoptosis in human MDA-MB-435 cells assessed as active caspase 9 level incubated for 2 hrs by ELISA (reference value: 1). The class given is functional. In short, it runs like this: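 Caspase-9 was measured by human ELISA on cell lysates, with samples in duplicate. Samples were incubated with detection antibody for 2 h at room temperature. This was followed by 1 h with anti-rabbit IgG-HRP and 10 min with TMB substrate. After a stop solution, absorbance was read at 450 nm.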

The next data set deals with HCT-15. The data set is described as follows: Growth inhibition of human HCT15 cells assessed as cell viability at 1 uM incubated for 48 hrs by sulforhodamine B assay. The class given is functional. The following applies: HCT-15, 48 h, read-out: Activity.
Another data set concerns ACHN. The data set is described as follows: Growth inhibition of human ACHN cells assessed as cell viability at 0.1 uM incubated for 48 hrs by sulforhodamine B assay. Type of data set: functional. Particulars: read-out: Activity. Summed up: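 NCI-60 five-dose mode: five tenfold dilutions (0.01, 0.1, 1, 10, 100 µM) are applied for 48 h to cells in RPMI 1640 with 5% FBS at 37 °C. Endpoint is TCA fixation with sulforhodamine B read at 515 nm. % growth comes from the 0 h and control absorbances. GI50 is the concentration giving a 50% reduction in net cell growth.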

For another data set, the system named is NCI-H322M. The data set is described as follows: Growth inhibition of human NCI-H322M cells assessed as cell viability at 0.001 uM incubated for 48 hrs by sulforhodamine B assay relative to control. Type of data set: functional. The following applies: read-out: Activity.

In the case of `CC1=C(C(=O)OCc2ccccc2)C(c2ccc3c(c2)OCO3)n2c(nc3ccccc32)N1` (racemic), the growth at 10 µM was 24.9 to 31% in the data set with CCRF-CEM; 37.1 to 41% with MOLT-4; 36 to 44.2% in the data set with HOP-62; 37.2 to 43% in the data set on COLO 205; 17.6 to 19% in the data set on SW-620; 8 to 20.4% in the data set with SF-295. The growth at 10 µM is 33 to 47.8% with SK-MEL-2, 34 to 60.4% with UACC-257, 39 to 46.7% in the data set with OVCAR-8 and 47.6 to 51% in the data set with SN12C. In addition, the viability at 48 h, 0.39 ug in [1] amounted to 77.6%. Moreover, in data set [2], the viability at 48 h, 1.56 ug came out at 67.2%. Further, in data set [3], the viability at 48 h, 6.25 ug is 58.7%. In addition, the viability at 48 h, 25 ug in data set [4] was 47.2%. The viability at 48 h, 100 ug in data set [5] amounted to 36%. For the same compound, the IC50 in the data set with HEK293 amounted to 16.75; in data set [6], 4.36 µM. Moreover, the “fold change (FC)” value is on record as 6.83 in the data set with MDA-MB-435 [7] and 12.43 with MDA-MB-435 [8]. Besides, in the data set with HCT-15, the viability at 1 µM is 25%. Further, in the data set with ACHN, the viability at 0.1 µM was determined as 107%. Also, the viability at 0.001 µM in the data set with NCI-H322M is 96%.
